In ChEMBL document CHEMBL4130603, “Anti-inflammatory Grayanane Diterpenoids from the Leaves of Rhododendron molle” (J Nat Prod, 2018):

Key:
[1] = Cytotoxicity against mouse RAW264.7 cells assessed as survival rate at 200 uM measured in presence of LPS by MTT assay relative to control; type: cell-based; settings: read-out: Survival
In short: (§1)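 RAW 264.7 mouse macrophages treated with compound at 200 μM, with or without 1 μg/mL LPS. Viability read by MTT and expressed as survival rate (%). Values are means ± SD, n = 3.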

[2] = test system: RAW264.7; assay: Antiinflammatory activity in mouse RAW264.7 cells assessed as inhibition of LPS-induced nitric oxide production at 40 uM by griess assay relative to control; type: functional
In short: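 LPS-stimulated RAW 264.7 mouse macrophages; nitric oxide production measured; single-concentration screen of inhibition relative to control. Dexamethasone as positive control.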

[3] = Cytotoxicity against mouse RAW264.7 cells assessed as survival rate at 200 uM measured in absence of LPS by MTT assay relative to control; type: cell-based; settings: read-out: Survival; in short: as §1
[4] = test system: RAW264.7; assay: Antiinflammatory activity in mouse RAW264.7 cells assessed as inhibition of LPS-induced nitric oxide production by griess assay; type: functional, cell-based
In short: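 RAW 264.7 mouse macrophages induced with LPS; NO production measured over five test concentrations to derive IC50; means ± SD, n = 3; dexamethasone positive control.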

[5] = test system: RAW264.7; assay: Cytotoxicity against mouse RAW264.7 cells at 200 uM measured in presence of LPS by MTT assay; type: cell-based; settings: raw264.7, 200 µM
In short: (§2)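 MTT viability of RAW 264.7 mouse macrophages exposed to compound at 200 μM, with or without 1 μg/mL LPS; reported as cell survival rate (%).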

[6] = test system: RAW264.7; assay: Cytotoxicity against mouse RAW264.7 cells at 200 uM measured in absence of LPS by MTT assay; type: cell-based; settings: raw264.7, 200 µM; in short: as §2

SMILES | viability at 200 µM [1] [%] | inhibition at 40 µM [2] [%] | viability at 200 µM [3] [%] | IC50 [4] [µM] | Activity [5] | Activity [6]
CC(=O)O[C@@H]1C[C@]23C[C@@](C)(O)[C@H](CC[C@H]2[C@@](C)(O)[C@@H]2[C@@H](Cl)[C@H](O)C(C)(C)[C@@]12O)[C@H]3O | 95.2 | > 50 | 99.3 | 5.8 | – | –
CC(=O)O[C@@H]1C[C@]23C[C@@](C)(O)[C@H](CC[C@H]2[C@@](C)(O)[C@@H]2[C@@H](O)[C@H](O)C(C)(C)[C@@]12O)[C@H]3O | 99.8 | > 50 | 98.8 | 9.3 | – | –
C=C1[C@@H]2[C@@H](O)[C@H](O)C(C)(C)[C@@]2(O)[C@H](OC(C)=O)C[C@]23C=C(C)[C@H](CC[C@@H]12)[C@H]3O | – | – | – | > 40 | Non-Toxic | Non-Toxic
CC(=O)O[C@@H]1[C@H]2CC[C@H]3[C@@](C)(O)[C@@H]4[C@@H]5O[C@@H]5C(C)(C)[C@@]4(O)[C@H](O)C[C@@]13C[C@@]2(C)O | – | – | – | > 40 | Non-Toxic | Non-Toxic
C[C@@H]1C[C@H]2[C@@H]3CCC4=CC(=O)C=C[C@]4(C)[C@@]3(F)[C@@H](O)C[C@]2(C)[C@@]1(O)C(=O)CO [DEXAMETHASONE] | 97.1 | – | 97.7 | 0.8 | – | –
C=C1C[C@@]23C[C@@H](O)[C@@]4(O)C([C@@H]5O[C@@H]5C4(C)C)[C@](C)(O)[C@@H]2CC[C@@H]1[C@H]3O (stereo partly specified) | – | – | – | > 40 | Non-Toxic | Non-Toxic
C=C1[C@@H]2CC[C@@H]3C[C@@]2(C[C@@H](O)[C@@]2(O)[C@H]1C[C@H](O)[C@]2(C)CO)C[C@@]3(C)O | – | – | – | > 40 | Non-Toxic | Non-Toxic
C=C1[C@@H]2[C@@H](O)[C@H](O)C(C)(C)[C@@]2(O)[C@H](O)C[C@]23C[C@@](C)(O)[C@H](CC[C@@H]12)[C@H]3O | 97.5 | > 50 | 98.1 | 8.1 | – | –
CC(=O)O[C@@H]1[C@H]2CC[C@H]3[C@@](C)(O)[C@@H]4[C@@H](O)[C@H](O)C(C)(C)[C@@]4(O)[C@H](OC(C)=O)C[C@@]13C[C@@]2(C)O | 93.9 | > 50 | 97.4 | 10.3 | – | –
CC(=O)O[C@@H]1C[C@]23C[C@@](C)(OC(C)=O)[C@H](CC[C@H]2[C@@](C)(O)[C@@H]2[C@@H]4O[C@@H]4C(C)(C)[C@@]12O)[C@H]3O | 99.7 | > 50 | 98.9 | 10.1 | – | –
C=C1[C@@H]2[C@@H]3O[C@@H]3C(C)(C)[C@@]2(O)[C@H](O)C[C@]23C[C@@](C)(O)[C@H](CC[C@@H]12)[C@H]3O | 92 | > 50 | 90.3 | 35.4 | – | –
C=C1[C@@H]2[C@@H](O)[C@H](O)C(C)(C)[C@@]2(O)[C@H](OC(C)=O)C[C@]23C[C@@](C)(O)[C@H](CC[C@@H]12)[C@H]3O | – | – | – | > 40 | Non-Toxic | Non-Toxic
CO[C@H]1[C@H](O)C(C)(C)[C@@]2(O)[C@H](OC(C)=O)C[C@]34C[C@@](C)(O)[C@H](CC[C@H]3[C@@](C)(O)[C@H]12)[C@H]4O | 97.3 | > 50 | 98.3 | 4.6 | – | –
C=C1[C@@H]2[C@@H](OC)[C@H](O)C(C)(C)[C@@]2(O)[C@H](O)C[C@]23C[C@@](C)(O)[C@H](CC[C@@H]12)[C@H]3O | – | – | – | > 40 | Non-Toxic | Non-Toxic
C=C1[C@@H]2[C@@H](OC)[C@H](O)C(C)(C)[C@@]2(O)[C@H](OC(C)=O)C[C@]23C[C@@](C)(O)[C@H](CC[C@@H]12)[C@H]3O | – | – | – | > 40 | Non-Toxic | Non-Toxic
C=C1[C@@H]2CC[C@@H]3C[C@@]2(C[C@@H](O)[C@@]2(O)[C@H]1C[C@H](O)C2(C)C)C[C@@]3(C)O | 93.8 | > 50 | 96.4 | 3.5 | – | –
CO[C@@H]1[C@H]2[C@@H](C)[C@]34CC[C@H]5C(C)=C[C@]3(C[C@@H](OC(C)=O)[C@]2(O4)C(C)(C)[C@H]1O)[C@@H]5O | – | – | – | > 40 | Non-Toxic | Non-Toxic
CO[C@H]1[C@H](O)C(C)(C)[C@@]2(O)[C@H](OC(C)=O)C[C@]34C[C@@](C)(O)[C@H](CC[C@H]3[C@@](C)(O)[C@H]12)[C@H]4OC(C)=O | – | – | – | > 40 | Non-Toxic | Non-Toxic
CC1(C)[C@H]2O[C@H]2[C@H]2[C@](C)(O)[C@@H]3CC[C@@H]4[C@@H](O)[C@@]3(C[C@@H](O)[C@@]21O)C[C@@]4(C)O | 98.4 | > 50 | 96.5 | 7 | – | –
CC(=O)O[C@@H]1C[C@]23C[C@@](C)(O)[C@H](CC[C@H]2[C@@](C)(O)[C@@H]2C[C@H](O)C(C)(C)[C@@]12O)[C@H]3O | – | – | – | > 40 | Non-Toxic | Non-Toxic
CC1(C)[C@@H](O)[C@H](O)[C@H]2[C@](C)(O)[C@@H]3CC[C@@H]4[C@@H](O)[C@@]3(C[C@@H](O)[C@@]21O)C[C@@]4(C)O | 90.4 | > 50 | 97 | 8 | – | –
CO[C@@H]1[C@H]2C(C)=C3CC[C@@H]4[C@@H](O)[C@@]3(C[C@@H](OC(C)=O)[C@]2(O)C(C)(C)[C@H]1O)C[C@@]4(C)O | – | – | – | > 40 | Non-Toxic | Non-Toxic
C=C1[C@@H]2CC[C@@H]3C[C@@]2(C[C@@H](OC(C)=O)[C@@]2(O)[C@H]1C[C@H](O)C2(C)C)C[C@@]3(C)O | – | – | – | > 40 | Non-Toxic | Non-Toxic
CC(=O)O[C@@H]1C[C@]23C[C@@](C)(O)[C@H](CC[C@H]2[C@@](C)(O)[C@@H]2[C@@H]4O[C@@H]4C(C)(C)[C@@]12O)[C@H]3O | 93.6 | > 50 | 101 | 2.8 | – | –
CO[C@H]1[C@H](O)C(C)(C)[C@@]2(O)[C@H](OC(C)=O)C[C@]34C[C@@](C)(O)[C@H](CC[C@H]3[C@@](C)(O)[C@H]12)[C@H]4O[C@H]1[C@H](O)C(C)(C)[C@@]2(O)[C@H](OC(C)=O)C[C@]34C[C@@](C)(O)[C@H](CC[C@H]3[C@@](C)(O)[C@H]12)[C@H]4O | – | – | – | > 40 | Non-Toxic | Non-Toxic
CO[C@H]1[C@H](O)C(C)(C)[C@@]2(O)[C@H](O)C[C@]34C[C@@](C)(O)[C@H](CC[C@H]3[C@@](C)(O)[C@H]12)[C@H]4O | – | – | – | > 40 | Non-Toxic | Non-Toxic
CC(=O)O[C@@H]1C[C@]23C=C(C)[C@H](CC[C@H]2[C@@](C)(O)[C@@H]2[C@@H]4O[C@@H]4C(C)(C)[C@@]12O)[C@H]3O | – | – | – | > 40 | Non-Toxic | Non-Toxic
CC(=O)O[C@@H]1C[C@@]23C[C@]4(C)O[C@@H](C[C@@H]4[C@H]2O)[C@H]3[C@@](C)(O)C2[C@@H]3O[C@@H]3C(C)(C)[C@]21O (stereo partly specified) | – | – | – | > 40 | Non-Toxic | Non-Toxic
C=C1C[C@@]23C[C@@H](OC(C)=O)[C@@]4(O)[C@@H]([C@@H](O)[C@H](O)C4(C)C)[C@](C)(O)[C@@H]2CC[C@@H]1[C@H]3O | – | – | – | > 40 | Non-Toxic | Non-Toxic
C=C1[C@@H]2CC[C@@H]3[C@@H](O)[C@@]2(C[C@@H](O)[C@@]2(O)[C@H]1C[C@H](O)C2(C)C)C[C@@]3(C)O | – | – | – | > 40 | Non-Toxic | Non-Toxic
